Series [1] can be described thus: Chemical stability of the compound in acetate buffer at pH 4.4 at 10 uM up to 4 hrs. Type of series: physicochemical. The settings on record: pH 4.4, 4 h. Put shortly:
(§1)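 [14C]glucuronide isomer (G1 or G2) at 10 μmol/L final, incubated at 37°C in 50 mmol/L potassium phosphate buffer (pH 7.4), acetate buffer (pH 4.4), rat bile or human plasma. Samples taken at 0, 5, 30 min and 1, 2, 4 h (G1) or 0, 1, 2, 4 h (G2). Reaction stopped with equal-volume acetonitrile and centrifuged. Supernatant analysed by radio-HPLC. Each species reported as % of total radioactivity.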

A short description of series [2]: Chemical stability of the compound in potassium phosphate buffer at pH 7.4 assessed as formation of sipoglitazar at 10 uM up to 4 hrs. Type of series: physicochemical. The conditions noted are these: pH 7.4, 4 h. Put shortly:
as §1

Series [3] can be described thus: Drug level in human hepatic microsomes treated with 100 uM of [14C]Sipoglitazar after 4 hrs by HPLC analysis in presence of UDPGA. Type of series: ADME, Liver. Put shortly: (§2)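 Preparative glucuronidation: [14C]sipoglitazar 100 μmol/L with human liver microsomes (2 mg protein/mL) and UDPGA 5 mmol/L, 37°C, 4 h. Supernatant concentrated under nitrogen, then separated by radio-HPLC on ODS columns at 40°C or 4°C with acetonitrile/water/TFA gradient to resolve the glucuronide isomers.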

Series [4] can be described thus: Stability of the compound in rat bile assessed as formation of sipoglitazar at 10 uM up to 4 hrs. It is filed as ADME, tissue-based. Put shortly:
as §1

Series [5] concerns Plasma. Put plainly: Stability of the compound in human plasma assessed as formation of sipoglitazar at 10 uM up to 4 hrs. Type of series: ADME, cell-free. Put shortly: as §1
The nature of series [6]: Drug metabolism in human hepatic microsomes assessed as formation of sipoglitazar at 10 uM after 10 mins by HPLC analysis in presence of NADPH. It is filed as ADME, Liver, Microsome. Put shortly:
(§3)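 Human liver microsomes (1 mg protein/mL), 10 μmol/L [14C]glucuronide isomer, 5 mmol/L MgCl2, with or without NADPH-generating system (5 mmol/L G6P, 0.5 mmol/L β-NADP+, 1.5 U/mL G6PDH) in 50 mmol/L KPB. Incubated 37°C, 10 min. Acetonitrile quench, then radio-HPLC.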

Series [7] is described as follows: Chemical stability of the compound in potassium phosphate buffer at pH 7.4 assessed as formation of alpha-2-O-acyl glucuronide conjugate of sipoglitazar at 10 uM up to 4 hrs. The settings on record: pH 7.4, 4 h. Type of series: physicochemical. Put shortly: as §1
For another series, the target named is Cytochrome P450 2E1 (Homo sapiens, UniProt P05181). Put plainly: Drug metabolism in […] assessed as CYP2E1-mediated formation of 3-(3-hydroxy-1-{4-[(2-phenyl-1,3-thiazol-4-yl)methoxy]benzyl}-1H-pyrazol-4-yl)propanoic acid at 10 uM after 15 mins by HPLC analysis in presence of NADPH. The conditions noted are these: 0.25 h. Put shortly:
(§4)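 Recombinant CYP-expressing microsomes (80 pmol P450/mL) with 10 μmol/L [14C]glucuronide substrate, 5 mmol/L MgCl2 and NADPH-generating system (5 mmol/L glucose-6-phosphate, 0.5 mmol/L β-NADP+, 1.5 U/mL G6PDH) in 50 mmol/L KPB or Tris-HCl pH 7.4. Incubated 37°C, 15 min. Deethylated product quantified by radio-HPLC. Means of duplicates.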

Series [8] can be described thus: Stability of the compound in rat bile assessed as formation of alpha-2-O-acyl glucuronide conjugate of sipoglitazar at 10 uM up to 4 hrs. Type of series: ADME, tissue-based. Put shortly: as §1
Series [9] concerns Plasma. Kind of series: Stability of the compound in human plasma assessed as formation of alpha-2-O-acyl glucuronide conjugate of sipoglitazar at 10 uM up to 4 hrs. It is filed as ADME, cell-free. Put shortly:
as §1

For another series, the target named is T1, Cytochrome P450 2C8 (Homo sapiens, UniProt P10632).
T1 sequence (P10632 whole entry): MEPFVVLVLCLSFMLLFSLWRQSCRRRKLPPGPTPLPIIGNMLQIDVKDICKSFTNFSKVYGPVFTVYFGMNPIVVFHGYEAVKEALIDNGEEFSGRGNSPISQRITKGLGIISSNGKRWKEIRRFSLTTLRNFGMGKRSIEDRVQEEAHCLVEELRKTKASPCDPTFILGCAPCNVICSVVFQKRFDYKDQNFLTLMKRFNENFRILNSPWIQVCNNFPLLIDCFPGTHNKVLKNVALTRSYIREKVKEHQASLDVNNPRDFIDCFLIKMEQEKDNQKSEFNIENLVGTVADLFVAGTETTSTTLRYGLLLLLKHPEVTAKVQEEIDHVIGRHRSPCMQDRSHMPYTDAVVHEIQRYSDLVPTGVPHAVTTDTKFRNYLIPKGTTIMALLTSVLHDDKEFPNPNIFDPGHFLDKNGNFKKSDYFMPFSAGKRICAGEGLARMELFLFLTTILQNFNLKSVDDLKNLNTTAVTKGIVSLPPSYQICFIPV
Kind of series: Drug metabolism in […] assessed as CYP2C8-mediated formation of 3-(3-hydroxy-1-{4-[(2-phenyl-1,3-thiazol-4-yl)methoxy]benzyl}-1H-pyrazol-4-yl)propanoic acid at 10 uM after 15 mins by HPLC analysis in presence of NADPH. The conditions noted are these: 0.25 h. Put shortly: as §4

Another series has as its target T2, Cytochrome P450 2B6 (Homo sapiens, UniProt P20813).
T2 sequence (P20813 whole entry): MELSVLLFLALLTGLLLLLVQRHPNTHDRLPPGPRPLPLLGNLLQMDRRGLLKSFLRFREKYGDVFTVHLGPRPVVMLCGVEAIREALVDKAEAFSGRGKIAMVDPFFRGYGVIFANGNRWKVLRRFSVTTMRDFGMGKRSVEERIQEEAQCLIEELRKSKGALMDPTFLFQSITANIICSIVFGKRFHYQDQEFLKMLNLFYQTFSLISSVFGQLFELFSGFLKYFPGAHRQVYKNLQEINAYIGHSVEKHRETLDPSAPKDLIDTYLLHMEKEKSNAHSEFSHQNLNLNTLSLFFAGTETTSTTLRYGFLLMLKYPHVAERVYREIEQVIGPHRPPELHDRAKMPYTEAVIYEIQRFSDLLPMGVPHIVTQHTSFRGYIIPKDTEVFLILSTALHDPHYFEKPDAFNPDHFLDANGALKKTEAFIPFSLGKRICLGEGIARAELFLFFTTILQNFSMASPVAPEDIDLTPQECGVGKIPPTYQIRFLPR
Kind of series: Drug metabolism in […] assessed as CYP2B6-mediated formation of 3-(3-hydroxy-1-{4-[(2-phenyl-1,3-thiazol-4-yl)methoxy]benzyl}-1H-pyrazol-4-yl)propanoic acid at 10 uM after 15 mins by HPLC analysis in presence of NADPH. The settings on record: 0.25 h. Put shortly:
as §4

A short description of series [10]: Drug metabolism in human hepatic microsomes assessed as formation of 3-(3-hydroxy-1-{4-[(2-phenyl-1,3-thiazol-4-yl)methoxy]benzyl}-1H-pyrazol-4-yl)propanoic acid at 10 uM after 10 mins by HPLC analysis in presence of NADPH. It is filed as ADME, Liver, Microsome. Put shortly:
as §3

A short description of series [11]: Drug metabolism in human hepatic microsomes assessed as formation of 3-[3-ethoxy-1-(4-hydroxybenzyl)-1H-pyrazol-4-yl]propanoic acid] at 10 uM after 1 hr by LC-MS and LC-MS/MS analysis in presence of NADPH.
The nature of series [12]: Drug metabolism in human hepatic microsomes assessed as formation of 3-(3-hydroxy-1-{4-[(2-phenyl-1,3-thiazol-4-yl)methoxy]benzyl}-1H-pyrazol-4-yl)propanoic acid at 10 uM after 30 mins by LC-MS and LC-MS/MS analysis in presence of gemfibrozil, NADPH and UDPGA. Type of series: ADME, Liver, Microsome. The settings on record: 0.5 h. Put shortly:
(§5)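 Human liver microsomes (0.5 mg protein/mL), 10 μmol/L [14C]sipoglitazar, 5 mmol/L MgCl2, alamethicin 50 μg/mL and UDPGA 5 mmol/L, with or without NADPH-generating system. Gemfibrozil added at 0, 10, 30, 100 or 300 μmol/L final, in 50 mmol/L KPB pH 7.4. Incubated 37°C, 30 min. Acetonitrile quench, then radio-HPLC.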

Series [13] is described as follows: Drug metabolism in human hepatic microsomes assessed as elimination of compound at 10 uM after 30 mins by LC-MS and LC-MS/MS analysis in presence of gemfibrozil, NADPH and UDPGA. It is filed as ADME, Liver, Microsome. The conditions noted are these: 0.5 h. Put shortly: as §5
Series [14] can be described thus: Drug metabolism in human hepatic microsomes assessed as formation of 3-[3-ethoxy-1-(4-hydroxybenzyl)-1H-pyrazol-4-yl]propanoic acid] at 10 uM after 6 hrs by LC-MS and LC-MS/MS analysis in presence of NADPH and UDPGA. Type of series: ADME, Liver, Microsome.
The nature of series [15]: Drug metabolism in cryopreserved primary human hepatocytes assessed as formation of 3-[3-ethoxy-1-(4-hydroxybenzyl)-1H-pyrazol-4-yl]propanoic acid] at 10 uM after 6 hrs by LC-MS and LC-MS/MS analysis. It is filed as ADME, cell-based, Hepatocyte. Put shortly: (§6)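 Cryopreserved human hepatocytes suspended in DMEM at 3 x 10⁵ viable cells/well with 10 μmol/L [14C]sipoglitazar, 37°C, 6 h. Stopped with acetonitrile and centrifuged; supernatant run on radio-HPLC (ODS column, acetonitrile/water/TFA gradient). Metabolites expressed as % of total radioactivity. Means of duplicates.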

Series [16] can be described thus: Drug metabolism in human hepatic microsomes assessed as elimination of compound at 10 uM after 30 mins by LC-MS and LC-MS/MS analysis in presence of gemfibrozil and UDPGA. It is filed as ADME, Liver, Microsome. The settings on record: 0.5 h. Put shortly: as §5
Series [17] in a line: Drug metabolism in human hepatic microsomes assessed as beta-1-O-acyl glucuronide conjugate of sipoglitazar formation at 10 uM after 30 mins by LC-MS and LC-MS/MS analysis in presence of gemfibrozil and UDPGA. It is filed as ADME, Liver, Microsome. The conditions noted are these: 0.5 h. Put shortly:
as §5

The nature of series [18]: Drug metabolism in human hepatic microsomes assessed as formation of beta-1-O-acyl glucuronide conjugate of sipoglitazar at 100 uM after 4 hrs by HPLC analysis in presence of UDPGA. It is filed as ADME, Liver, Microsome. Put shortly: as §2
Series [19] in a line: Drug metabolism in human hepatic microsomes assessed as formation of 3-(3-hydroxy-1-{4-[(2-phenyl-1,3-thiazol-4-yl)methoxy]benzyl}-1H-pyrazol-4-yl)propanoic acid at 10 uM after 6 hrs by LC-MS and LC-MS/MS analysis in presence of NADPH and UDPGA. It is filed as ADME, Liver, Microsome.
Series [20] is described as follows: Drug metabolism in human hepatic microsomes assessed as formation of 3-(3-hydroxy-1-{4-[(2-phenyl-1,3-thiazol-4-yl)methoxy]benzyl}-1H-pyrazol-4-yl)propanoic acid at 10 uM after 1 hr by LC-MS and LC-MS/MS analysis in presence of NADPH.
Series [21] in a line: Drug metabolism in cryopreserved primary human hepatocytes assessed as formation of 3-(3-hydroxy-1-{4-[(2-phenyl-1,3-thiazol-4-yl)methoxy]benzyl}-1H-pyrazol-4-yl)propanoic acid at 10 uM after 6 hrs by LC-MS and LC-MS/MS analysis. It is filed as ADME, cell-based, Hepatocyte. Put shortly:
as §6

Series [22] can be described thus: Drug metabolism in human hepatic microsomes assessed as formation of alpha-2-O-acyl glucuronide conjugate of sipoglitazar at 100 uM after 4 hrs by HPLC analysis in presence of UDPGA. It is filed as ADME, Liver, Microsome. Put shortly: as §2
The nature of series [23]: Drug metabolism in human hepatic microsomes assessed as formation of 3-[3-ethoxy-1-(4-hydroxybenzyl)-1H-pyrazol-4-yl]propanoic acid] at 10 uM after 30 mins by LC-MS and LC-MS/MS analysis in presence of gemfibrozil, NADPH and UDPGA. It is filed as ADME, Liver, Microsome. The settings on record: 0.5 h. Put shortly: as §5

Molecules are shown by their SMILES.

Cytochrome P450 2E1, sequence (P05181 whole entry): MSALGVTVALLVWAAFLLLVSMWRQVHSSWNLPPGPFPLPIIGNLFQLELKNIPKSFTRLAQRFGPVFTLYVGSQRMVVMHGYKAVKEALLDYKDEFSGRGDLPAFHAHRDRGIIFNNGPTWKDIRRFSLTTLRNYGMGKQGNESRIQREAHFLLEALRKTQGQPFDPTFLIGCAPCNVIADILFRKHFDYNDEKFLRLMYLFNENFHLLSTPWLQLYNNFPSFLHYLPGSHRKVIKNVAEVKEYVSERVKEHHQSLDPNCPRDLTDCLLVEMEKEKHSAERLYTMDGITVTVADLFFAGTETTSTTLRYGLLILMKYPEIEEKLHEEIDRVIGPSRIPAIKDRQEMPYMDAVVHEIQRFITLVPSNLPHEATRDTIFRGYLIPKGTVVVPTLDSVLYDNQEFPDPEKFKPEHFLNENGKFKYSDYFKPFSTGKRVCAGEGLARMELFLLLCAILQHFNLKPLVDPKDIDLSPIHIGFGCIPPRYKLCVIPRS

Consider `CCOc1nn(Cc2ccc(OCc3csc(-c4ccccc4)n3)cc2)cc1CCC(=O)O[C@@H]1[C@@H](O)[C@H](O)[C@@H](C(=O)O)O[C@@H]1O`, for which the Stability result in series [1] is recorded as “Stable”; in [2], “Unstable”; in [4], “Unstable”; with Plasma [5], “Unstable”. The Drug metabolism entry in [3] and in [6] was “metabolite_detected” throughout.

`CCOc1nn(Cc2ccc(OCc3csc(-c4ccccc4)n3)cc2)cc1CCC(=O)O[C@@H]1O[C@H](C(=O)O)[C@@H](O)[C@H](O)[C@H]1O`: the Stability entry in [7] is recorded as “Unstable”; in [1] it was “Stable”; in [2] it was “Unstable”; in [8] it was “Unstable”; in [4], “Unstable”; in the series on Plasma [5], “Unstable”. In addition, the Stability result in the series with Plasma [9] is listed as “Unstable”. Besides, the Drug metabolism result in series [3] is reported as “metabolite_detected”; on Cytochrome P450 2E1 it was “metabolite_not_detected”; in series [6] it was “metabolite_detected”; on Cytochrome P450 2C8, “metabolite_detected”; at Cytochrome P450 2B6, “metabolite_not_detected”; in [10], “metabolite_detected”.

Turning to `CCOc1nn(Cc2ccc(OCc3csc(-c4ccccc4)n3)cc2)cc1CCC(=O)O` [SIPOGLITAZAR], the Drug metabolism entry is reported as “metabolite_detected” in series [11]; “metabolite_not_detected” in series [12]; “metabolite_not_detected” in [13]; “metabolite_detected” in series [14]; “metabolite_detected” in series [15]; “metabolite_not_detected” in series [16]. The Drug metabolism result is “metabolite_not_detected” in series [17]; “metabolite_detected” in series [18]; “metabolite_detected” in [19]; “metabolite_detected” in series [20]; “metabolite_detected” in series [21]; “metabolite_detected” in [22]. In addition, in [23], the Drug metabolism entry was “metabolite_not_detected”.
